Laboratory results published in ChEMBL document CHEMBL4368899, “Novel carbohydrate modified berberine derivatives: synthesis and in vitro anti-diabetic investigation” (Medchemcomm, 2019).

Columns and labels:
[1] = Stability of compound in acetonitrile/water at 1:1 ratio at pH 1.5 assessed as compound degradation after 5 hrs by HPLC analysis; assay type: physicochemical; conditions: acetonitrile/water 1:1, pH 1.5; read-out: Drug degradation
Procedure, shortened: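 Remaining compound after 5 h was quantified by HPLC on a C8 column (250 × 4.6 mm, 5 µm). Elution used 50% acetonitrile in 0.05 mol L⁻¹ aqueous KH2PO4 at 1 mL min⁻¹, with detection at 320 nm.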

[2] = tested on: HepG2; assay: Cytotoxicity against human HepG2 cells after 12 hrs by CCK-8 assay; assay type: cell-based; conditions: for IC50: Homo sapiens, HepG2, 12 h; for Activity: human, hepg2, 12 h
Procedure, shortened: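 Cells were cultured in DMEM/10% heat-inactivated FBS with penicillin/streptomycin at 37 °C, 5% CO2, and harvested with trypsin at 80–90% confluence. They were plated at 1×10^5 cells per mL, and medium was refreshed after 12 h. Cells were treated 12 h with 0.2–625 µg mL⁻¹ compound dissolved in 0.5% DMSO–water. CCK-8 was added for 4 h, then A570 read, correcting for compound colour. IC50 is relative to untreated cells as 100%. n = 3.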

[3] = Aqueous solubility of compound; assay type: physicochemical; conditions: water
[4] = tested on: HepG2; assay: Antidiabetic activity in human HepG2 cells assessed as increase in glucose consumption at 5 ug/mL after 48 hrs by glucose oxidase method relative to berberine; assay type: functional
Procedure, shortened: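 HepG2 cells were grown in DMEM with 10% heat-inactivated FBS and penicillin/streptomycin. They were seeded at 2×10^5 cells per well and cultured 12 h at 37 °C in 5% CO2. Cells were then exposed to 5.0 µg mL⁻¹ compound for two days. A DMSO solvent control and a blank were run. Glucose was measured by glucose oxidase. Consumption = blank-well glucose minus glucose remaining in treated wells. Means ± SD, n = 8, expressed as % increase over berberine.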

| degraded at 5 h [1] | solubility [3] | Compound | IC50 [2] | Activity [2] | Activity [4] |
| --- | --- | --- | --- | --- | --- |
| 0.3% | 9000 µg/mL | COc1ccc2cc3[n+](cc2c1OCc1cn([C@H]2O[C@H](CO)[C@@H](O)[C@H](O)[C@@H]2O)nn1)CCc1cc2c(cc1-3)OCO2.[Cl-] | 72.2 µg/mL | Dose-dependent effect | 10.81% |
|  |  | COc1ccc2cc3[n+](cc2c1OCc1cn([C@@H]2O[C@H](CO)[C@@H](O)[C@H]2O)nn1)CCc1cc2c(cc1-3)OCO2.[Cl-] | 44 µg/mL | Dose-dependent effect | 14.83% |
|  |  | COc1ccc2cc3[n+](cc2c1OCc1cn([C@@H]2O[C@H](CO)[C@@H](O)[C@H](O)[C@H]2O)nn1)CCc1cc2c(cc1-3)OCO2.[Cl-] | 62.9 µg/mL | Dose-dependent effect | 2.23% |
|  |  | COc1ccc2cc3[n+](cc2c1OCc1cn([C@@H]2O[C@@H](C)[C@H](O)[C@@H](O)[C@H]2O)nn1)CCc1cc2c(cc1-3)OCO2.[Cl-] | 49.3 µg/mL | Dose-dependent effect | -3.6% |
|  |  | COc1ccc2cc3[n+](cc2c1OCc1cn([C@@H]2O[C@H](CO)[C@H](O)[C@H](O)[C@H]2O)nn1)CCc1cc2c(cc1-3)OCO2.[Cl-] | 59.3 µg/mL | Dose-dependent effect | 0.21% |
| 1.8% | 1750 µg/mL | COc1ccc2cc3[n+](cc2c1OC)CCc1cc2c(cc1-3)OCO2.[Cl-] [BERBERINE CHLORIDE] | 53.9 µg/mL |  |  |
